# PREPL inh – PREPL enzyme inhibitors, primary screen, biochemical, fluorescence polarization. recombinant PREPL, fluorescence polarization activity-based probe. inhibition, % at 5.96 µM. 320,000 tested, 0.68% active. Prolyl endopeptidase-like (Homo sapiens), Q4J6C6. AID 2751, 2010;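 further: 0% = enzyme with DMSO and 100% = wells lacking enzyme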
# IDE cell inh – human IDE inhibitors in live cells, primary screen, fluorescence polarization, HEK cells, FAbetaB substrate | FAbetaB cleavage | inhibition, % at 5.59 µM | 320,000 tested, 0.41% active | AID 434962, 2010;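 active means percent inhibition above the average of all tested compounds plus 3 SD, set per screening campaign, cut at about 16% in these data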;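 further: IDE supplied by intact live HEK cells; FP after avidin binding of uncleaved biotin substrate so inhibition keeps polarization high; 0% = DMSO wells and 100% = 60 µM reference IDE inhibitor Ii1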
# IDE act – human IDE activators in live cells, primary screen, fluorescence polarization, HEK cells, FAbeta-B substrate; AID 493087, 2011; FAbeta-B cleavage; 0% vehicle, 100% cell-free pure enzyme wells; 340,000 tested, 0.073% active; activation, % at 5.96 µM;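 active means activation above the mean of all tested compounds plus 3 SD, set per screening campaign, cut at about 17% in these data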
# ARFGAP1 inhibitor – inhibitors of rat ARFGAP1 GAP activity, primary screen, biochemical, fluorescence polarization, GDP tracer | Arfgap1-stimulated ARF1 GTP hydrolysis, GDP FP detection | inhibition, % at 16.5 µM | 360,000 tested, 0.26% active;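 active means inhibition above a per-plate limit, mean inhibition of low control wells plus 3 SD, cut at about 25% in these data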;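 further: 0% = DMSO wells with enzyme and 100% = wells lacking Arfgap1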
# Target sequence (Q62848 1-136 limits assumed): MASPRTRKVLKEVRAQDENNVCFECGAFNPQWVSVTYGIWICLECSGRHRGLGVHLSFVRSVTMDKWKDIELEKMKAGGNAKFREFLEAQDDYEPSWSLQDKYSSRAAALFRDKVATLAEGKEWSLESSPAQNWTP
#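 Material: rat Arfgap1 catalytic domain, aa 1-136; also added: human ARF1(Δ1-17)-GTP substrate; compound dosing: one concentration, 16.5 µM, DMSO 1.26%; incubation: GTP hydrolysis reaction 2 h at 25 °C; measured by: Tracer-displacement fluorescence polarization with EDTA stop, 620/688 nm; evaluation: % inhibition from polarization; repeats: one replicate per compound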
# ASAP1 inh – inhibitors of human ASAP1 ArfGAP activity, primary screen, biochemical, fluorescence polarization. ASAP1-stimulated ARF1 GTP hydrolysis, GDP FP detection. 360,000 tested, 0.19% active. inhibition, % at 16.5 µM; in the data active means inhibition above about 25%;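 further: 0% = vehicle with enzyme and substrate and 100% = no enzyme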
# Target sequence (Q9ULH1 325-724 limits assumed): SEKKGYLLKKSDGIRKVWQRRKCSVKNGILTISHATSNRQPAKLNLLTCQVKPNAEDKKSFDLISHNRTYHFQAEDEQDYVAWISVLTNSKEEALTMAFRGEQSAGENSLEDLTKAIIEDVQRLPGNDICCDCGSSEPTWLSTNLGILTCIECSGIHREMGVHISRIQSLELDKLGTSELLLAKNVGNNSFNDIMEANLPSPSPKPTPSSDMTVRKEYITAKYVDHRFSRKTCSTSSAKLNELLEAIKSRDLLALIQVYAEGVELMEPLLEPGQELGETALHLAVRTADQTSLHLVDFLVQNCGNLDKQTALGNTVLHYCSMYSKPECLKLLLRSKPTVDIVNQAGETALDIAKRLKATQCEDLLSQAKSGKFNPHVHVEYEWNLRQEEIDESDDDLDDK
# PREPL confirm – human PREPL enzyme inhibitors, confirmation, biochemical, fluorescence polarization; shares compounds with PREPL inh; recombinant PREPL, fluorescence polarization activity probe; inhibition, % at 5.96 µM; 2,000 tested, 67% active; AID 2803, 2010;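 further: 0% = protein with DMSO and 100% = wells lacking protein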
# IDE inh confirm – human IDE inhibitors in live cells, confirmation, fluorescence polarization, HEK cells, FAbetaB substrate; 1,200 tested, 51% active; FAbetaB cleavage; inhibition, % at 5.59 µM; shares compounds with IDE cell inh; AID 435028, 2010;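 active means mean inhibition across triplicate wells above the cutoff set by the earlier primary insulin-degrading enzyme screen, cut at about 16% in these data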;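 further: 0% = DMSO wells and 100% = 60 µM reference IDE inhibitor Ii1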
# HEK293 tox – cytotoxicity in HEK cells, cytotoxicity control for IDE inhibitor project, cell-based, luminescence. shares compounds with IDE cell inh. HEK293 cytotoxicity, ATP luminescence. inhibition, % at 5.59 µM. 1,200 tested, 28% active. AID 449730, 2010; in the data active means inhibition above about 22%;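 further: 0% = vehicle wells and 100% = reference cytotoxic drug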
# ASAP1 GAP conf – ASAP1 GAP activity inhibitors, confirmation, biochemical, fluorescence polarization, human, triplicate | inhibition, % at 16.5 µM | 620 tested, 37% active | shares compounds with ASAP1 inh | ASAP1-stimulated Arf1 GTPase, GDP fluorescence polarization;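 active means mean inhibition over triplicates exceeds the hit threshold derived for the earlier primary screening run, cut at about 25% in these data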
# Active calls of the source: *; / = not tested or not shown. Shown are actives, neighbours in structure and some others; about 1.2% of the full set was active somewhere. Unless noted, no stated cut-off is given here; in the data, active means inhibition above about 43%; inactive means the rest.
SMILES,PREPL inh,IDE cell inh,IDE act,ARFGAP1 inhibitor,ASAP1 inh,PREPL confirm,others
N#C/C(=C/c1ccc(O)c(O)c1)c1nc2ccccc2[nH]1,60*,47*,-49,-2,-3,48*,IDE inh confirm=93*;HEK293 tox=9
O=C1c2c(O)cccc2C(C2OC(CO)[C@@H](O)[C@H](O)[C@H]2O)c2cc(CO)cc(O)c21 (some centres not stated),13,2,1,7,6,/,
Clc1cccc(/C=N/Nc2ncnc3ccccc23)c1,40,1,-1,11,5,/,
Cc1ccc(CNC(=O)N2CCN(c3ccc(C)cc3)CC2)cc1,-1,1,-7,-14,-1,/,
CC(C)(C)[C@H]1COC(=O)[C@H](Cc2ccc(F)cc2)CC/C=C/C[C@@H](CC(=O)N[C@H](CO)Cc2ccccc2)C(=O)N1,46*,10,5,-4,3,49*,
O=C(CSc1nc(=O)n(CCCN2CCOCC2)c2c1CCCC2)Nc1cccc(F)c1,9,-7,3,-4,2,/,
Cc1cc(C)c2cc(N)c(Cl)nc2n1,/,/,/,1,0,/,
O=C(Nc1ccc2c(c1)CCC2)C1CCN(c2c3c(nc4ncnn24)CCC3)CC1,46*,42*,-42,4,0,43,IDE inh confirm=13;HEK293 tox=51*
CCOc1cc(/C=C2\SC(=S)N(Nc3ccccc3)C2=O)ccc1O,-106,53*,-78,11,9,/,IDE inh confirm=128*;HEK293 tox=7
COCCCNC(=O)/C(C#N)=C/c1c(N2CCN(c3ccccc3)CC2)nc2c(C)cccn2c1=O,44*,-4,1,-8,-3,32,
CCC(CO)Oc1cc(NCc2ccccc2)c2ncn(C(C)C)c2c1 (configuration not stated),39,8,0,4,-5,/,
CCCN(C(=O)CCc1cn(CCC)c2ccccc12)c1ccc(N(C)c2ccccn2)cc1,/,/,/,3,1,/,
COc1ccc(NC(=O)CSc2nc3c(c(-c4cccs4)c2C#N)CN(C)CC3)cc1OC,44*,3,-5,-12,-3,17,
Cc1cc[n+](CC(=O)c2cccc([N+](=O)[O-])c2)c2ccccc12,45*,0,6,2,-13,14,
C[C@H](CO)N1C[C@H](C)[C@@H](CN(C)Cc2ccccc2)Oc2c(NS(=O)(=O)c3ccc(F)cc3)cccc2C1=O,23,-1,3,-11,-4,/,
CC1CCCCN1CCCNC(=O)c1cc(Br)c(Br)[nH]1 (configuration not stated),9,3,3,-2,1,/,
Cc1c(O)ccc(/C=N/Nc2nc(-c3cccnc3)nc3ccccc23)c1O,72*,-2,2,8,27*,72*,ASAP1 GAP conf=22
Cc1ccc2c(c1)c1c(n2CC(O)CN2CCCCCC2)CCCC1 (configuration not stated),45*,3,6,5,8,42,
CCc1ccc(CNc2ccc(N3CCN(C(C)=O)CC3)cc2)cc1,66*,-1,7,8,0,57*,
CCC(=O)NC(c1cccs1)c1cc([N+](=O)[O-])c2cccnc2c1O (configuration not stated),3,4,-2,-1,1,/,
CC1=CC(C)(C)Nc2ccc(OC(=O)CCN3C(=O)c4ccccc4C3=O)cc21,79*,17*,-3,-3,1,78*,IDE inh confirm=38*;HEK293 tox=127*
CC(C)CCN1C(=O)c2ccc(C(=O)OCC(=O)N(CC(C)C)C3CCS(=O)(=O)C3)cc2C1=O (configuration not stated),7,-1,1,-4,-10,/,
c1ccc(OCCn2cnc3ccccc32)cc1,-2,-3,6,7,8,/,
COc1ccc2[nH]c3c(N4CCC(O)(c5cccc(C(F)(F)F)c5)CC4)ncnc3c2c1,50*,23*,-5,20,16,45*,IDE inh confirm=6;HEK293 tox=65*
O=c1[nH]c(/C=C/c2ccc(Br)cc2)nc2c1cnn2-c1ccccc1,-9,2,/,/,/,/,
SMILES,PREPL inh,IDE cell inh,IDE act,ARFGAP1 inhibitor,ASAP1 inh,PREPL confirm,others
Cc1ccc(-c2cc3ncc(C#N)c(N)n3n2)cc1,-15,4,1,-5,5,/,
COc1cc(/C=C(\C#N)c2ccccn2)cc(OC)c1O,-1,160*,-166,23,-3,/,IDE inh confirm=52*;HEK293 tox=17
Cc1ccc(Nc2nc(NCCO)c3ccccc3n2)cc1C,56*,-1,2,18,28*,50*,ASAP1 GAP conf=6
CCOC(=O)C1=CCN(S(=O)(=O)c2cccc(Cl)c2)C1c1ccc(Cl)c(Cl)c1 (configuration not stated),/,/,/,-7,-6,/,
COc1ccc(-c2nc3ccc(C)cn3c2Cc2ccccc2)cc1OC,/,/,/,7,0,/,
COc1cc(/C=C2\SC(=S)N(Nc3ncc(C(F)(F)F)cc3Cl)C2=O)ccc1O,-101,51*,-87,9,7,/,IDE inh confirm=129*;HEK293 tox=7
CCC(CO)[n+]1c(C)cc(/C=C2\Sc3ccccc3N2Cc2ccccc2)cc1C (configuration not stated),77*,43*,-37,-2,2,73*,IDE inh confirm=54*;HEK293 tox=100*
O=C(C[C@@H]1C/C=C\C[C@@H](Cc2ccc(F)cc2)C(=O)OC[C@H]2CCCN2C1=O)N[C@H](CO)Cc1ccccc1,45*,-2,-1,0,0,47*,
CCCN1CCc2c(sc(NC(=S)NC(=O)c3ccccc3)c2C#N)C1,61*,39*,-33,12,-5,26,IDE inh confirm=9;HEK293 tox=13
COC(=O)CCC(=O)OC1(C)C(=O)C2=CN(CC3CC3)C(c3ccc(OC)cc3)=CC2=C(Br)C1=O (configuration not stated),69*,1,-5,/,/,56*,

# Screening data deposited in PubChem BioAssay by The Scripps Research Institute Molecular Screening Center.
